According to ChEMBL document CHEMBL2321661, “Synthesis and biological evaluation of 5-nitropyrimidine analogs with azabicyclic substituents as GPR119 agonists” (Bioorg Med Chem Lett, 2013):

How the values were obtained:
[1] = target: T1, Glucose-dependent insulinotropic receptor (Homo sapiens) (UniProt Q8TDV5); assay: Agonist activity at human GPR119 transfected in HEK293 cells assessed as cAMP stimulation relative to maximal effect of oleylethanolamine; format: functional, cell-based
T1 sequence (whole entry): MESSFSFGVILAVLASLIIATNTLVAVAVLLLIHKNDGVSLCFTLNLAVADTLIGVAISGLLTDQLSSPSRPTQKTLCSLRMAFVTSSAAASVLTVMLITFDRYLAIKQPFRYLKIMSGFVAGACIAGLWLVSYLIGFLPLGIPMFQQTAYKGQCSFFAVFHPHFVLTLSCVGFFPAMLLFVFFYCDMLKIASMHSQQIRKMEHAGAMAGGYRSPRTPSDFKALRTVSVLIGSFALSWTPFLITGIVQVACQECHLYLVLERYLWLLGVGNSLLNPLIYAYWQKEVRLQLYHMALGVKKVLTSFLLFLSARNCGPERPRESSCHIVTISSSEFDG
Outline: (§1)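 HEK293 cells seeded at 4 × 10³ cells/well and grown 24 h, then transiently transfected with a human GPR119 expression plasmid by lipofection. After 24 h, compounds were applied in KRBH buffer with 0.1% BSA and IBMX for 60 min at 37 °C. Cells were lysed 10 min at room temperature (phosphate/KF/Triton, pH 7.0), and cAMP was read by HTRF.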

[2] = target: T2, Glucose-dependent insulinotropic receptor (Homo sapiens, UniProt Q8TDV5); assay: Agonist activity at human GPR119 transfected in HEK293 cells assessed as concentration for 50 % cAMP stimulation of oleylethanolamine; format: functional, cell-based; outline: as §1
T2 sequence (Q8TDV5 whole entry): T1 sequence (whole entry)

Row | Structure (SMILES) | Emax [1] [%] | EC50 [2] [nM]
1 | CC(C)(C)OC(=O)N1[C@@H]2CC[C@H]1C[C@@H](CNc1ncnc(Nc3ccc(S(C)(=O)=O)cc3F)c1[N+](=O)[O-])C2 | 53 | 6.7
2 | CC(C)(C)OC(=O)N1[C@@H]2CC[C@H]1C[C@@H](Oc1ncnc(Nc3ccc(S(C)(=O)=O)cc3)c1[N+](=O)[O-])C2 (stereo in doubt; 13) [listing 1 of 2 here] | 69 | 
3 | CC(C)(C)OC(=O)N1[C@@H]2CC[C@H]1C[C@@H](Oc1ncnc(Nc3ccc(S(C)(=O)=O)cc3F)c1[N+](=O)[O-])C2 (stereo in doubt; 14) [listing 1 of 2 here] |  | 1.4
4 | CCCCCCCC/C=C\CCCCCCCC(=O)NCCO | 100 | 
5 | CC(C)(C)OC(=O)N1[C@@H]2CC[C@H]1C[C@H](Nc1ncnc(Nc3ccc(S(C)(=O)=O)cc3F)c1[N+](=O)[O-])C2 | 99 | 1.5
6 | CC(C)(C)OC(=O)N1[C@@H]2CC[C@H]1C[C@@H](Oc1ncnc(Nc3ccc(S(C)(=O)=O)cc3)c1[N+](=O)[O-])C2 (stereo in doubt; 11) [listing 1 of 2 here] |  | 4.9
7 | CC(C)(C)OC(=O)N1[C@@H]2CC[C@H]1C[C@H](Nc1ncnc(Nc3ccc(S(C)(=O)=O)cc3)c1[N+](=O)[O-])C2 | 139 | 11.5
8 | CC(C)(C)OC(=O)N1[C@@H]2CC[C@H]1C[C@@H](Oc1ncnc(Nc3ccc(S(C)(=O)=O)cc3F)c1[N+](=O)[O-])C2 (stereo in doubt; 14) [listing 2 of 2 here] | 65 | 
9 | CC(C)(C)OC(=O)N1[C@@H]2CC[C@H]1C[C@@H](CNc1ncnc(Nc3ccc(S(C)(=O)=O)cc3)c1[N+](=O)[O-])C2 | 41 | > 10000
10 | CC(C)(C)OC(=O)N1[C@@H]2CC[C@H]1C[C@@H](Oc1ncnc(Nc3ccc(S(C)(=O)=O)cc3F)c1[N+](=O)[O-])C2 (stereo in doubt; 12) [listing 1 of 2 here] | 116 | 
11 | CC(C)(C)OC(=O)N1[C@@H]2CC[C@H]1C[C@@H](Oc1ncnc(Nc3ccc(S(C)(=O)=O)cc3F)c1[N+](=O)[O-])C2 (stereo in doubt; 12) [listing 2 of 2 here] |  | 1.5
12 | CC(C)(C)OC(=O)N1[C@@H]2CC[C@H]1C[C@@H](Oc1ncnc(Nc3ccc(S(C)(=O)=O)cc3)c1[N+](=O)[O-])C2 (stereo in doubt; 11) [listing 2 of 2 here] | 99 | 
13 | CC(C)(C)OC(=O)N1[C@@H]2CC[C@H]1C[C@@H](Oc1ncnc(Nc3ccc(S(C)(=O)=O)cc3)c1[N+](=O)[O-])C2 (stereo in doubt; 13) [listing 2 of 2 here] |  | 14.5
